Measurements reported in publication PMC4324687 (Pharmacology Research & Perspectives, 2015).
Several values for one entry are separate records, joined by “and”; a condition that tells them apart may be missing. Equal entries are not always repeated. Where two headings read alike, the source gives them in different places.

What was measured:
[1] = Metabolic profiling of pooled plasma; assay type: in vivo, human; conditions: for proportion of total chromatographic radioactivity in plasma, overall: over the 48-h interval postdose
[2] = cited from earlier work
CYP3A4 = conditions: human liver microsomes; ref F. Hoffmann-La Roche, data on file; cited from earlier work
[3] = tested on: patients with metastatic melanoma; experiment: Safety assessments in patients with metastatic melanoma; assay type: in vivo, human
Outline: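 Seven patients received a single oral 960-mg dose of 14C-labelled test compound on day 15 after ≥8 h fasting. Monitoring ran through the study and a 28-day follow-up and covered adverse events, routine laboratory values, physical examination, vital signs, electrocardiography, dermatology, and head/neck and chest CT. SCC cases were followed until death, consent withdrawal or loss to follow-up. Severity was graded by NCI CTCAE v4.0 and summarised.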

[4] = assay type: in vivo, human
[5] = Metabolic profiling of pooled feces; assay type: in vivo, human
[6] = Metabolic profiling of pooled urine; assay type: in vivo, human; conditions: single pool 0–96 h
[7] = cited from earlier work; remark: listed apart in the source
[8] = dog plasma after oral administration; ref F. Hoffmann-La Roche, data on file; cited from earlier work
[9] = ref F. Hoffmann-La Roche, data on file, cited from earlier work
[10] = Pharmacokinetics of 14C-vemurafenib-related material; assay type: in vivo, human; conditions: for Cmax, mean ± SD [CV%]: single oral 960-mg dose
[11] = laboratory evaluation, of seven patients
[12] = within 18 days after dosing, listed as 14C-vemurafenib
[13] = plasma, N=5, listed as 14C-vemurafenib

CCCS(=O)(=O)Nc1ccc(F)c(C(=O)c2c[nH]c3ncc(-c4ccc(Cl)cc4)cc23)c1F [vemurafenib]
proportion of radioactivity in pooled plasma, mean ± SD ([1]; 4–6 h pool): 99.5 ± 1.4% | proportion of radioactivity in pooled plasma, mean ± SD ([1]; 12–24 h pool): 95.9 ± 5.5% | proportion of radioactivity in pooled plasma, mean ± SD ([1]; 36–48 h pool): 96.0 ± 3.8% | proportion of total chromatographic radioactivity in plasma, overall ([1]; listed as parent compound): 95% | proportion of total chromatographic radioactivity in plasma, overall ([1]; listed as parent molecule): > 95% | median elimination half-life (population PK modeling) ([2]; continual multiple-dose vemurafenib, ref Genentech, Inc. [2014]): 57 h | elimination half-life after a single dose ([2]; single dose, ref Ribas et al. [2014]): ~25 h | primary enzyme responsible for metabolism and formation of hydroxylated metabolites (CYP3A4): CYP3A4 was the primary enzyme | severity of most adverse events ([3]; NCI CTCAE grade 1 or 2): mild or moderate | serious adverse events (all grade 3), number of events ([3]; cuSCC, cuSCC and keratoacanthoma, considered related): Three | elevated low-density lipoprotein cholesterol level [3, 11]: three | grade 3 lymphopenia [3, 11]: four | low white blood cell count [3, 11]: three | changes in electrocardiography or vital signs ([3]; seven patients): No clinically significant changes | patients with at least one adverse event related to vemurafenib ([3]; seven patients): All patients | treatment discontinuation because of an adverse event ([3]; seven patients): No patient discontinued treatment | tolerability ([3]; seven patients, 960 mg twice daily): well-tolerated | time within which the majority of fecal radioactivity was eliminated ([4]; cumulative excretion in feces): ≤ 264 h | time within which the majority of urinary radioactivity was eliminated ([4]; cumulative excretion in urine): ≤ 192 h | radioactivity recovered in feces, mean ± SD ([4]; within 18 days after dosing): Approximately 94% | radioactivity recovered in feces, range ([4]; within 18 days after dosing): 89.4–97.6% | radioactivity recovered in urine, mean ([4]; within 18 days after dosing): ≤ 1% | radioactivity recovered in urine, range ([4]; within 18 days after dosing): 0.56–1.63% | radioactivity recovered in feces, mean ± SD [4, 12]: 94.1% and 94.1 ± 2.7% | radioactivity recovered in urine, mean [4, 12]: < 1% | 14C-vemurafenib-related material recovered from urine and feces, range ([4]; within 18 days after dosing, seven patients): 91.0–98.3% | proportion of radioactivity in feces, mean ([5]; 48–96 h pool): 55.5 ± 20.1% | % of the total input dose found in pooled feces ([5]; first 48 h): 38% | proportion of all recovered radioactivity in feces, mean ± SD ([5]; first 48 h pool): 94.2 ± 5.8% | % of the total radioactive dose found in pooled feces ([5]; within the first 96 h): ~55% | % of total administered (input radioactive) dose in urine [6]: ~1% | maximum tolerated dose and recommended dose for further clinical evaluation ([7]; phase 1 data, ref Flaherty et al. [2010]): 960 mg twice daily | pharmacokinetics with hand-filled capsules versus tablets ([7]; phase 1 trial PLX06-02, ref phase 1 trial PLX06-02): No differences | component status of unchanged parent drug in plasma [8]: major component | component status of unchanged parent drug in plasma ([9]; rat plasma after oral administration): major component | route of recovery of vemurafenib-derived radioactivity (parent plus metabolites) ([9]; rats): primarily recovered in feces | Blood/plasma AUC ratio, mean ± SD [CV%] ([10]; N=5): 0.72 ± 0.050 [6.83] | 14C-vemurafenib-related material that might be bound to the cellular compartment in whole blood ([10]; assuming 40–50% of whole blood is cells): 10–20% | Tmax, median (minimum–maximum) ([10]; blood, N=5): 4.1 (4–12) ^1 h | t½ (elimination half-life), mean ± SD [CV%] ([10]; blood, N=5): 84.4 ± 24.6 [29.1] h | Cmax, mean ± SD [CV%] ([10]; blood, N=5): 5.25 ± 1.71 [32.5] μg eq/mL | Blood/plasma AUC ratio, range ([10]; human, blood and plasma, oral, 960 mg): 0.69–0.81 | plasma elimination half-life of 14C-vemurafenib-related material, range ([10]; plasma): 51 to 86 h | Tmax, median (minimum–maximum) ([10]; plasma, N=5): 4.1 (4–12) ^1 h | t½ (elimination half-life) of 14C-vemurafenib-related material, mean ± SD [CV%] ([10]; plasma, N=5): 71 h | t½ (elimination half-life) of 14C-vemurafenib-related material, mean ± SD [CV%] [10, 13]: 71.1 ± 15.4 [21.6] h | Cmax, mean ± SD [CV%] [10, 13]: 7.83 ± 2.28 [29.1] μg eq/mL
